Test results as given in PMC8373685 (European journal of medicinal chemistry, 2021).

Experiments:
[1] = system: TNFα-induced IKKβ-mediated NFκB activity; experiment: κB luciferase reporter assay; assay type: cell-based; settings: for inhibition of TNFα-induced NFκB activity (SAR, in words): A549 luciferase reporter
[2] = system: caspase 3/7 activity in MiaPaCa2 cells; experiment: Caspase 3/7 assay; assay type: cell-based; settings: 10 μM, 24h
Summary of the method: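 MiaPaCa2 cells were exposed to test compound for 24 h at 0.1% final DMSO, n=3. At 21 h, alamarBlue (1/10 well volume) was added for 3 h and fluorescence read at 560ex/590em. Plates equilibrated 15 min at room temperature, then Caspase-Glo reagent was added and luminescence read 2 h later. Value = (luminescence×100/fluorescence)/DMSO average.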

[3] = system: MiaPaCa2; experiment: Growth inhibition assay; assay type: cell-based
Summary of the method: (§1)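 Cell viability was read with PrestoBlue after 72 h incubation with test compound, n=3. Data are average ± SEM.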

[4] = system: T3M4; experiment: Growth inhibition assay; assay type: cell-based; settings: 3-day cell growth assay
Summary of the method: as §1

[5] = system: MiaPaCa2 cells; experiment: Live/dead cell assay; assay type: cell-based; settings: 5 and 10 μM for 24h
[6] = system: MiaPaCa2 cells; experiment: Colony formation assay; assay type: cell-based; settings: 5 μM; compared to DMSO treated cells
Summary of the method: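 MiaPaCa2 cells (1.0×10³) were seeded in 6-well plates and treated 24 h. They were then washed and grown 8–10 days, with medium changed every 3 days. Cells were fixed in 4% paraformaldehyde 15 min and stained with 0.5% crystal violet 2 h at room temperature. Colonies were counted in triplicate from 10x bright-field images against vehicle (DMSO); unpaired t-test.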

[7] = system: MiaPaCa2 cells; experiment: Cell scratch; assay type: cell-based; settings: 5 μM at 24 and 48h; compared to DMSO
[8] = Pharmacokinetic studies in mice; assay type: in vivo, CD1 mice
Summary of the method: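 CD1 mice received test compound orally at 20 mg/kg in DMSO:PEG400:H₂O 1:4:5, or intravenously at 10 mg/kg in DMSO:PEG400:H₂O 1:5:4. Mice were sacrificed at 0.083–24 h (8 time points) and plasma analysed by LC/MS/MS with carbamazepine as internal standard. PK parameters came from non-compartmental analysis; oral bioavailability was derived from oral versus intravenous AUC.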

[9] = system: MiaPaCa2 cells subcutaneously implanted; experiment: Pancreatic tumor xenograft model; assay type: in vivo, athymic nude mice; settings: treated versus vehicle, n = 5
Summary of the method: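 MiaPaCa2 cells (2.5×10⁶, Matrigel 2:1) were implanted s.c. in the flank of athymic nude mice and randomized at day 20 (n=6/group). Arms: vehicle, test compound 40 mg/kg orally daily, gemcitabine 15 mg/kg i.p. every 72 h, or combination. Mice were sacrificed after day 27. On FFPE tumors, Ki-67 was scored as % positive cells over 4 fields, and p-IKKβ by IHC histoscore (proportion 1–5 × intensity 0–3); n=5, unpaired t-test.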

1-(3-(1-methyl-1H-pyrazol-4-yl)quinoxalin-6-yl)-3-(3-(trifluoromethyl)phenyl)urea [compound 79]
inhibition of TNFα-induced NFκB activity (SAR, in words) ([1]; screened at 10μM): further improvement of activity

1-(3-chloro-4-fluorophenyl)-3-(3-(1-methyl-1H-pyrazol-4-yl)quinoxalin-6-yl)urea [compound 80]
potency in NFκB screen relative to 13–197 ([1]; screened at 10μM): ~ 3 fold

1-(4-fluoro-3-(trifluoromethoxy)phenyl)-3-(3-(1-methyl-1H-pyrazol-4-yl)quinoxalin-6-yl)urea [compound 83]
inhibition of TNFα-induced NFκB activity (SAR, in words) ([1]; screened at 10μM): further improved

1-(4-fluoro-3-(trifluoromethyl)phenyl)-3-(3-(1-methyl-1H-pyrazol-4-yl)quinoxalin-6-yl)urea [compound 84]
IC50 ratio versus 13–197, TNFα-induced NFκB inhibition ([1]; 84 versus reported value for 13–197): ~ 2.5 fold | IC50 ([1]; read-out: IC50, TNFα-induced IKKβ-mediated NFκB activity, dose-response, dual luciferase reporter assay, n = 3): 3.3 ± 0.5 µM | inhibition of TNFα-induced NFκB activity (SAR, in words) ([1]; screened at 10μM): most potent inhibitor | caspase 3/7 activation [2]: most potently induced caspase activation | caspase 3/7 induction relative to 13–197 [2]: ~ 4 fold | growth inhibition ([3]; 3-day cell growth assay, MiaPaCa2): low-μM potency | potency in inhibiting pancreatic cancer cell growth relative to 13–197 ([3]; cell line not specified at place): ~ 4 fold | growth inhibition [4]: low-μM potency | cell death in live/dead assay [5]: induced MiaPaCa2 cell death in a dose-dependent manner | inhibition of colony forming ability [6]: > 50% | inhibition of cell migration [7]: more effective inhibiting the migration of PDAC cells | increase in oral bioavailability (%F) relative to 13–197 [8]: ~ 5.7 fold | intravenous exposure (AUC0−∞) relative to oral exposure ([8]; 10 mg/kg intravenous versus 20 mg/kg oral): ~ 2.8 fold | Tmax and Cmax relative to 13–197 ([8]; 20 mg/kg oral): ~ 2.5 times | exposure (AUC0−∞) relative to 13–197 ([8]; 20 mg/kg oral): ~ 4.3 fold | p-IKKβ levels in tumor tissue ([9]; immunohistochemistry): reduction in p-IKKβ levels | Ki67 staining (proliferation index) in tumor tissue [9]: reduction in Ki67 staining

1-(4-fluoro-3-methoxyphenyl)-3-(3-(1-methyl-1H-pyrazol-4-yl)quinoxalin-6-yl)urea [compound 82]
inhibition of TNFα-induced NFκB activity (SAR, in words) ([1]; screened at 10μM): activity was restored

1-(4-fluoro-3-methylphenyl)-3-(3-(1-methyl-1H-pyrazol-4-yl)quinoxalin-6-yl)urea [compound 81]
inhibition of TNFα-induced NFκB activity (SAR, in words) ([1]; screened at 10μM): dramatically reduced the activity

Cn1cc(-c2cnc3ccc(NC(=O)Nc4ccc(F)c(Br)c4)cc3c2)cn1 [compound 85, 1-(3-bromo-4-fluorophenyl)-3-(3-(1-methyl-1H-pyrazol-4-yl)quinolin-6-yl)urea]
inhibition of TNFα-induced NFκB activity (SAR, in words) ([1]; screened at 10μM): loss of activity

Cn1ccc(-c2cnc3ccc(NC(=O)Nc4ccc(F)c(Br)c4)cc3n2)c1 [compound 86, 1-(3-bromo-4-fluorophenyl)-3-(3-(1-methyl-1H-pyrrol-3-yl)quinoxalin-6-yl)urea]
inhibition of TNFα-induced NFκB activity (SAR, in words) ([1]; screened at 10μM): loss of activity
